# Cneo AK release – Cryptococcus neoformans lysis via adenylate kinase release; lysis activity, % at 15 µM; 360,000 compounds, 0.2% hits; C. neoformans lysis, adenylate kinase release luminescence, 4 h; normalised: neutral wells 0, clomiphene wells 100;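 active = mean lysis activity across replicates of at least 80%, whatever share of replicates individually reach that level; inactive = mean lysis activity below 80%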
#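 Test system: log-phase Cryptococcus neoformans yeast cells. Input: 5 × 10^6 yeast cells/mL. Medium: fresh YPD growth medium. Doses: single dose. Incubation: static 4 h at 37 °C with compound, 1 h detection. Measured by: luminescent adenylate kinase detection reagent. Read-out: signal increase indicating cell lysis. Benchmarks: Clomiphene.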
# DENV2 CPE rescue – inhibitors of DENV2 cytopathic effect. DENV2-infected cells, cytopathic effect rescue, plate reader. CPE inhibition, % at 9.99 µM. 350,000 compounds, 1.7% hits. AID 651640; in the data active = CPE inhibition above about 20%, passing the limit was not always enough; tested in BHK-21 cells;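 note: 0% = median of neutral control wells and 100% = median of positive control wells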
# XiGFP reactiv – reactivates the inactive X chromosome in mouse fibroblasts | XiGFP mouse fibroblasts, % GFP-positive cells imaging, 3 d; cells co-treated with 5-aza-dC sensitizer; scaled so ellipticine positive control = 100% | activation, % at 7.58 µM | 360,000 compounds, 0.055% hits;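 active = mean normalized replicate activation at least 10% and every replicate at or above 10%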;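 note: 0% = median of on-plate neutral control wells and 100% = ellipticine 6 µM median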
#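 System: XiGFP fibroblasts, SV40-immortalized. Medium: DMEM plus 5-aza-dC sensitizer. Doses: single point. Timing: 3 d treatment, 15 min room-temperature fixation. Control set: ellipticine 6 µM.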
# Statin myotox sup – protects C2C12 myotubes from simvastatin toxicity | ATP luminescence, 48 h; scaled: DMSO 0, geranylgeraniol control 100 | rescue of ATP level, % at 7.49 µM | 330,000 compounds, 0.78% hits | AID 602340;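 active = mean ATP rescue above about 67%, or every replicate alone reaching that limit, limit read from the data, passing the limit was not always enough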;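 note: myotubes were challenged with 10 µM simvastatin during compound exposure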
# * = called active by the depositor; ? = inconclusive; · = no result shown; ! = not active in a repeat. Compounds with a hit are over-represented: about 2.1% of the library has one in this group of screens.
SMILES,Cneo AK release,DENV2 CPE rescue,XiGFP reactiv,Statin myotox sup
O=C(Cc1ccccn1)c1ccccc1,0,50*,0,-2
C[C@@H]1CN([C@H](C)CO)C(=O)c2cc(NS(=O)(=O)c3ccc(Cl)cc3)ccc2O[C@@H]1CN(C)Cc1ccccc1,1,42*,-1,-16
C[C@@H]1CN([C@H](C)CO)C(=O)c2cc(NC(=O)CCC(F)(F)F)ccc2O[C@@H](C)CCCCO[C@@H]1CN(C)Cc1ccncc1,·,·,0,46
CCCNC(=O)[C@H]1[C@H](CO)[C@H]2Cn3c(cccc3=O)[C@@H]1N2S(=O)(=O)c1ccccc1C,-6,4,0,-3
CCCC#Cc1cnc2c(c1)C(=O)N([C@H](C)CO)C[C@H](C)[C@H](CN(C)C(=O)C1CCC1)O2,0,23*,0,14
C[C@@H]1CN([C@@H](C)CO)S(=O)(=O)c2ccc(C3=CCCC3)cc2O[C@@H]1CN(C)C(=O)C1CCC1,0,-9,-1,1
CCN1[C@@H]2c3ccc(-c4cncnc4)c(=O)n3C[C@@H]2[C@@H](CO)[C@@H]1C(=O)OC,2,0,0,-6
COc1ccc(NC(=S)NCC2CCCO2)c(OC)c1 (stereo not given),2,·,·,91*
COc1ccc(C(=O)Nc2ccc3c(c2)C(=O)N(C)C[C@@H](OC)[C@H](C)CN(C(C)=O)[C@H](C)CO3)cc1,1,-9,0,7
Cc1noc(C)c1NC(=O)Nc1cccc2c1O[C@H](CN(C)Cc1ccc(-c3ccccc3)cc1)[C@@H](C)CN([C@H](C)CO)C2=O,-1,11,0,78*
CN1C(=O)c2cc(NC(=O)C3CC3)ccc2OC[C@@H]2O[C@H](CC(=O)NC3CCC3)CC[C@@H]21,-10,?,0,6
C[C@H](CO)N1C[C@H](C)[C@@H](CN(C)Cc2ccccc2)Oc2c(NS(=O)(=O)c3cn(C)cn3)cccc2C1=O,-2,30*!,0,-8
COc1ccc(NC(=O)Nc2ccc3c(c2)[C@@H]2C[C@@H](CC(=O)N4CCCCC4)O[C@H](CO)[C@@H]2O3)cc1,-53,0,0,-4
CO[C@H]1CN(C)C(=O)c2ccc(NC(=O)Nc3cc(F)ccc3F)cc2OC[C@@H](C)N(C(=O)c2ccccn2)C[C@H]1C,-1,38*,0,8
CO[C@H]1CN(C)C(=O)c2ccc(NC(=O)C3CC3)cc2OC[C@H](C)N(Cc2cccc(F)c2)C[C@H]1C,-1,·,0,1
CC1CC(c2ccccc2)n2nc(N3C(=O)c4ccccc4C3=O)nc2N1 (stereo not given),7,·,·,101*
COCC(=O)Nc1ccc2c(c1)C(=O)N(C)[C@H]1CC[C@H](CC(=O)NCc3cccc(F)c3)O[C@H]1CO2,9,?,0,8
C[C@H](CO)N1C[C@H](C)[C@@H](CN(C)S(=O)(=O)c2ccc(Cl)cc2)Oc2c(NS(C)(=O)=O)cccc2C1=O,-8,-6,0,-7
CCCNC(=O)Nc1ccc2c(c1)OC[C@H](C)N(C(=O)C1CC1)C[C@H](C)[C@@H](OC)CN(C)C2=O,-4,-9,0,7
C=CCNC(=O)[C@@H]1[C@H]2C(=O)O[C@H](c3ccccc3)[C@H](c3ccccc3)N2[C@H](c2ccc(O)cc2)[C@@]12C(=O)Nc1ccc(C#CCC(C(=O)OC)C(=O)OC)cc12,3,32*,·,·
C[C@H](CO)N1C[C@H](C)[C@H](CN(C)C)Oc2ccc(NS(=O)(=O)c3ccccc3)cc2C1=O,-9,4,0,-21
CC(C)NC(=O)N[C@H]1CC[C@@H](CCNC(=O)C2CCOCC2)O[C@H]1CO,4,7,0,6
N#CC(c1ccc(Cl)cc1)c1ccc(Cl)nn1 (stereo not given),-1,·,·,106*
C[C@@H]1CN([C@@H](C)CO)C(=O)c2cc(N(C)C)ccc2O[C@@H](C)CCCCO[C@H]1CN(C)C,·,·,0,30
Nc1ccn([C@@H]2O[C@H](C(=O)NCc3ccc4c(c3)OCO4)[C@@H](O)[C@H]2O)c(=O)n1,1,-3,0,-7
SMILES,Cneo AK release,DENV2 CPE rescue,XiGFP reactiv,Statin myotox sup
O=C(NC1c2ccccc2-c2ccccc21)c1ccco1,0,·,·,120*
O=C(Nc1ccc(S(=O)(=O)Nc2ncccn2)cc1)c1cccc([N+](=O)[O-])c1,2,71*,0,4
COC(=O)Cn1c2ccccc2c(=O)n1C(C)C,·,21*,0,·
CCCn1c(N)c(C(=O)CN(C)CC(=O)Nc2cc(C)ccc2C)c(=O)[nH]c1=O,1,51*,0,-4
COC(=O)[C@@]1(CCS(=O)(=O)c2ccccc2)N=C(c2ccc(OCCCO)cc2)O[C@H]1c1ccccc1,-13,27*,·,·
C[C@@H]1CN([C@@H](C)CO)C(=O)c2cc(NC(=O)Cc3ccccc3)ccc2O[C@@H]1CN(C)C(=O)Nc1ccc(C(F)(F)F)cc1,-3,-2,0,4
C[C@@H]1CN([C@H](C)CO)S(=O)(=O)c2ccc(C3=CCCCC3)cc2O[C@@H]1CN(C)S(=O)(=O)c1ccc(F)cc1,-3,23*,1,-18
COc1ccc(/C=C/c2nnc(NC(=O)CSc3ccc(C)cc3)s2)cc1,-1,2,0,1
CC(C)NC(=O)N1CC(=O)N2[C@H](CO)[C@@H](c3ccc(/C=C/c4ccccc4)cc3)[C@H]2C1,·,8,0,·
O=C(Nc1cc(F)ccc1F)N1CC(=O)N2[C@@H](CO)[C@H](c3ccc(-c4cccnc4)cc3)[C@@H]2C1,·,2,0,·
Cn1ccc2c(-c3ccc(C(C)(C)C)cc3)cc3c(c21)C1CCC3C1 (stereo not given),-1,21*,0,-19
Cc1cc(C(=O)N[C@@H](c2ccccc2)[C@]2(C)C[C@H]2[C@@H](C)C(=O)Nc2ccc3ccccc3c2)no1,-3,77*,0,14
C[C@H]1CN([C@@H](C)CO)S(=O)(=O)c2ccc(-c3ccc(C(=O)N(C)C)cc3)cc2O[C@@H]1CN(C)Cc1ccccc1C(=O)O,-1,0,-1,6
CO[C@H]1CN(C)C(=O)c2cc(NC(=O)Nc3c(C)noc3C)ccc2OC[C@@H](C)N(CCC(F)(F)F)C[C@@H]1C,-2,7,0,5
C[C@@H]1CN([C@@H](C)CO)C(=O)c2c(c3ccccc3n2C)-c2ccccc2CO[C@H]1CN(C)Cc1ccc(C(=O)O)cc1,·,·,0,·
C[C@@H]1CN([C@@H](C)CO)C(=O)c2cc(NC(=O)Nc3ccc(F)cc3)ccc2O[C@@H](C)CCCCO[C@H]1CN(C)S(=O)(=O)c1ccccc1,101*,124*,0,·
Cc1noc(C)c1S(=O)(=O)Nc1ccc2c(c1)C(=O)N([C@@H](C)CO)C[C@H](C)[C@@H](CN(C)Cc1ccccc1)OCCCC[C@H](C)O2,7,-4,0,·
C[C@@H]1CCCCO[C@H](CN(C)Cc2ccc(Cl)c(Cl)c2)[C@@H](C)CN([C@H](C)CO)C(=O)c2cc(NS(C)(=O)=O)ccc2O1,1,9,0,-46
CCCCCC1CC(CC(=O)Nc2ccc([N+](=O)[O-])cc2)C(=O)O1 (stereo not given),·,6,0,·
Cc1ccnc2c(N3C(=O)C4C5C=CC(C5)C4C3=O)cccc12 (stereo not given),-1,·,·,121*
CC[C@H](C)C(C(=O)N1CCN(C(=O)OC(C)(C)C)CC1)n1cc(C(CC(C)C)NC(=O)OC(C)(C)C)nn1 (stereo not given in full),-2,32*,0,12
CN(C)c1ccc(-c2nn3c(-c4ccccc4Cl)nnc3s2)cc1,2,·,·,·

# Bioassay records deposited in PubChem by Broad Institute.
